ChEMBL document CHEMBL1649446, “Comparative antipneumococcal activities of sulopenem and other drugs” (2009)
≈ marks a conversion by molar mass, not a printed value.

Assays:
Assay type in all cases: functional
Streptococcus pneumoniae [1] = assay: Antimicrobial activity against Streptococcus pneumoniae isolate 3263 by agar dilution method
Streptococcus pneumoniae [2] = assay: Antimicrobial activity against Streptococcus pneumoniae 1 by time-kill analysis
Method in brief: (§1)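 Time-kill in cation-adjusted Mueller-Hinton broth with 5% lysed horse blood; inocula 5 × 105 to 5 × 10^6 CFU/ml; drugs at MIC, 2× and 4× MIC; 35°C shaking water bath; viable counts at 0, 3, 6, 12 and 24 h. Bactericidal if ≥3 log10 CFU/ml (99.9%) reduction from original inoculum; 90% and 99% killing also scored.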

Streptococcus pneumoniae [3] = assay: Antimicrobial activity against Streptococcus pneumoniae 3 by time-kill analysis
Method in brief: (§2)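 Time-kill in cation-adjusted Mueller-Hinton broth with 5% lysed horse blood; inocula 5 × 105 to 5 × 10^6 CFU/ml; drugs at MIC, 2× and 4× MIC; 35°C shaking water bath; viable counts at 0, 3, 6, 12, 24 h. Bactericidal = ≥3 log10 CFU/ml (99.9%) drop from original inoculum; 90%/99%/99.9% killing scored per strain.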

Streptococcus pneumoniae [4] = assay: Antimicrobial activity against Streptococcus pneumoniae isolate 1394 by agar dilution method
Streptococcus pneumoniae [5] = assay: Antimicrobial activity against Streptococcus pneumoniae isolate 3346 by agar dilution method
Streptococcus pneumoniae [6] = assay: Antimicrobial activity against Streptococcus pneumoniae isolate 4755 by agar dilution method
Method in brief: (§3)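 Agar dilution MIC on Mueller-Hinton agar with 5% sheep blood, inocula 10^4 CFU/spot; amoxicillin-clavulanate combined 1:2; S. pneumoniae ATCC 49619 quality control each run.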

Streptococcus pneumoniae [7] = assay: Antimicrobial activity against Streptococcus pneumoniae 2 by time-kill analysis; method in brief: as §2
Streptococcus pneumoniae [8] = assay: Antimicrobial activity against Streptococcus pneumoniae isolate 37 by agar dilution method; method in brief: as §3
Streptococcus pneumoniae [9] = assay: Antimicrobial activity against Streptococcus pneumoniae 7 by time-kill analysis; method in brief: as §2
Streptococcus pneumoniae [10] = assay: Antimicrobial activity against Streptococcus pneumoniae 8 by time-kill analysis; method in brief: as §2
Streptococcus pneumoniae [11] = assay: Antimicrobial activity against Streptococcus pneumoniae isolate 2617 by agar dilution method; method in brief: as §3
Streptococcus pneumoniae [12] = assay: Antimicrobial activity against Streptococcus pneumoniae 10 by time-kill analysis; method in brief: as §2
Streptococcus pneumoniae [13] = assay: Antimicrobial activity against Streptococcus pneumoniae 12 by time-kill analysis; method in brief: as §2
Streptococcus pneumoniae [14] = assay: Antimicrobial activity against penicillin-resistant Streptococcus pneumoniae by agar dilution method; method in brief: as §3
Streptococcus pneumoniae [15] = assay: Antimicrobial activity against Streptococcus pneumoniae isolate 3481 by agar dilution method; method in brief: as §3
Streptococcus pneumoniae [16] = assay: Antimicrobial activity against Streptococcus pneumoniae isolate 3412 by agar dilution method; method in brief: as §3
Streptococcus pneumoniae [17] = assay: Antimicrobial activity against Streptococcus pneumoniae isolate 1147 by agar dilution method; method in brief: as §3
Streptococcus pneumoniae [18] = assay: Antimicrobial activity against Streptococcus pneumoniae isolate 2686 by agar dilution method; method in brief: as §3
Streptococcus pneumoniae [19] = assay: Antimicrobial activity against Streptococcus pneumoniae isolate 2874 by agar dilution method; method in brief: as §3
Streptococcus pneumoniae [20] = assay: Antimicrobial activity against penicillin-susceptible Streptococcus pneumoniae by agar dilution method
Streptococcus pneumoniae [21] = assay: Antimicrobial activity against Streptococcus pneumoniae isolate 3587 by agar dilution method
Streptococcus pneumoniae [22] = assay: Antimicrobial activity against Streptococcus pneumoniae isolate 3458 by agar dilution method
Streptococcus pneumoniae [23] = assay: Antimicrobial activity against Streptococcus pneumoniae isolate 4747 by agar dilution method; method in brief: as §3
Streptococcus pneumoniae [24] = assay: Antimicrobial activity against Streptococcus pneumoniae 6 by time-kill analysis; method in brief: as §2
Streptococcus pneumoniae [25] = assay: Antimicrobial activity against Streptococcus pneumoniae isolate 24 by agar dilution method
Streptococcus pneumoniae [26] = assay: Antimicrobial activity against Streptococcus pneumoniae isolate 1564 by agar dilution method
Streptococcus pneumoniae [27] = assay: Antimicrobial activity against Streptococcus pneumoniae isolate 3455 by agar dilution method
Streptococcus pneumoniae [28] = assay: Antimicrobial activity against Streptococcus pneumoniae 4 by time-kill analysis; method in brief: as §2
Streptococcus pneumoniae [29] = assay: Antimicrobial activity against Streptococcus pneumoniae isolate 33 by agar dilution method; method in brief: as §3
Streptococcus pneumoniae [30] = assay: Antimicrobial activity against Streptococcus pneumoniae isolate 3275 by agar dilution method; method in brief: as §3
Streptococcus pneumoniae [31] = assay: Antimicrobial activity against Streptococcus pneumoniae isolate 3681 by agar dilution method; method in brief: as §3
Streptococcus pneumoniae [32] = assay: Antimicrobial activity against Streptococcus pneumoniae 5 by time-kill analysis; method in brief: as §1
Streptococcus pneumoniae [33] = assay: Antimicrobial activity against Streptococcus pneumoniae isolate 1055 by agar dilution method
Streptococcus pneumoniae [34] = assay: Antimicrobial activity against Streptococcus pneumoniae isolate 1424 by agar dilution method; method in brief: as §3
Streptococcus pneumoniae [35] = assay: Antimicrobial activity against Streptococcus pneumoniae isolate 2880 by agar dilution method; method in brief: as §3
Streptococcus pneumoniae [36] = assay: Antimicrobial activity against penicillin-intermediate Streptococcus pneumoniae by agar dilution method
Streptococcus pneumoniae [37] = assay: Antimicrobial activity against Streptococcus pneumoniae 11 by time-kill analysis; method in brief: as §2
Streptococcus pneumoniae [38] = assay: Antimicrobial activity against Streptococcus pneumoniae isolate 2688 by agar dilution method; method in brief: as §3
Streptococcus pneumoniae [39] = assay: Antimicrobial activity against Streptococcus pneumoniae isolate 3260 by agar dilution method
Streptococcus pneumoniae [40] = assay: Antimicrobial activity against Streptococcus pneumoniae isolate 1146 by agar dilution method; method in brief: as §3
Streptococcus pneumoniae [41] = assay: Antimicrobial activity against Streptococcus pneumoniae 9 by time-kill analysis; method in brief: as §1
Streptococcus pneumoniae [42] = assay: Antimicrobial activity against Streptococcus pneumoniae isolate 3791 by agar dilution method; method in brief: as §3
Streptococcus pneumoniae [43] = assay: Antimicrobial activity against Streptococcus pneumoniae isolate 3374 by agar dilution method; method in brief: as §3
Streptococcus pneumoniae [44] = assay: Antimicrobial activity against Streptococcus pneumoniae isolate 1384 by agar dilution method; method in brief: as §3
Streptococcus pneumoniae [45] = assay: Antimicrobial activity against Streptococcus pneumoniae isolate 3282 by agar dilution method
Streptococcus pneumoniae [46] = assay: Antimicrobial activity against Streptococcus pneumoniae isolate 1397 by agar dilution method; method in brief: as §3

C=CC1=C(C(=O)O)N2C(=O)[C@@H](NC(=O)/C(=N\O)c3csc(N)n3)[C@H]2SC1 [CEFDINIR]
MIC (Streptococcus pneumoniae [1]): 8 µg/mL (≈ 20.2 µM)
MIC (Streptococcus pneumoniae [2]): 0.12 µg/mL (≈ 0.303 µM)
MIC (Streptococcus pneumoniae [3]): 0.5 µg/mL (≈ 1.26 µM)
MIC (Streptococcus pneumoniae [4]): 8 µg/mL (≈ 20.2 µM)
MIC (Streptococcus pneumoniae [5]): 8 µg/mL (≈ 20.2 µM)
MIC (Streptococcus pneumoniae [6]): 4 µg/mL (≈ 10.1 µM)
MIC (Streptococcus pneumoniae [7]): 0.06 µg/mL (≈ 0.152 µM)
MIC (Streptococcus pneumoniae [8]): 4 µg/mL (≈ 10.1 µM)
MIC (Streptococcus pneumoniae [9]): 4 µg/mL (≈ 10.1 µM)
MIC (Streptococcus pneumoniae [10]): 16 µg/mL (≈ 40.5 µM)
MIC (Streptococcus pneumoniae [11]): 4 µg/mL (≈ 10.1 µM)
MIC (Streptococcus pneumoniae [12]): 0.25 µg/mL (≈ 0.632 µM)
MIC (Streptococcus pneumoniae [13]): 4 µg/mL (≈ 10.1 µM)
MIC50 (Streptococcus pneumoniae [14]): 8 µg/mL (≈ 20.2 µM)
MIC90 (Streptococcus pneumoniae [14]): 8 µg/mL (≈ 20.2 µM)
MIC (Streptococcus pneumoniae [15]): 4 µg/mL (≈ 10.1 µM)
MIC (Streptococcus pneumoniae [16]): 4 µg/mL (≈ 10.1 µM)
MIC (Streptococcus pneumoniae [17]): 8 µg/mL (≈ 20.2 µM)
MIC (Streptococcus pneumoniae [18]): 8 µg/mL (≈ 20.2 µM)
MIC (Streptococcus pneumoniae [19]): 8 µg/mL (≈ 20.2 µM)
MIC50 (Streptococcus pneumoniae [20]): 0.06 µg/mL (≈ 0.152 µM)
MIC90 (Streptococcus pneumoniae [20]): 0.125 µg/mL (≈ 0.316 µM)
MIC (Streptococcus pneumoniae [21]): 8 µg/mL (≈ 20.2 µM)
MIC (Streptococcus pneumoniae [22]): 8 µg/mL (≈ 20.2 µM)
MIC (Streptococcus pneumoniae [23]): 4 µg/mL (≈ 10.1 µM)
MIC (Streptococcus pneumoniae [24]): 1 µg/mL (≈ 2.53 µM)
MIC (Streptococcus pneumoniae [25]): 4 µg/mL (≈ 10.1 µM)
MIC (Streptococcus pneumoniae [26]): 32 µg/mL (≈ 80.9 µM)
MIC (Streptococcus pneumoniae [27]): 8 µg/mL (≈ 20.2 µM)
MIC (Streptococcus pneumoniae [28]): 16 µg/mL (≈ 40.5 µM)
MIC (Streptococcus pneumoniae [29]): 8 µg/mL (≈ 20.2 µM)
MIC (Streptococcus pneumoniae [30]): 2 µg/mL (≈ 5.06 µM)
MIC (Streptococcus pneumoniae [31]): 8 µg/mL (≈ 20.2 µM)
MIC (Streptococcus pneumoniae [32]): 8 µg/mL (≈ 20.2 µM)
MIC (Streptococcus pneumoniae [33]): 8 µg/mL (≈ 20.2 µM)
MIC (Streptococcus pneumoniae [34]): 8 µg/mL (≈ 20.2 µM)
MIC (Streptococcus pneumoniae [35]): 4 µg/mL (≈ 10.1 µM)
MIC50 (Streptococcus pneumoniae [36]): 0.5 µg/mL (≈ 1.26 µM)
MIC90 (Streptococcus pneumoniae [36]): 4 µg/mL (≈ 10.1 µM)
MIC (Streptococcus pneumoniae [37]): 4 µg/mL (≈ 10.1 µM)
MIC (Streptococcus pneumoniae [38]): 16 µg/mL (≈ 40.5 µM)
MIC (Streptococcus pneumoniae [39]): 8 µg/mL (≈ 20.2 µM)
MIC (Streptococcus pneumoniae [40]): 8 µg/mL (≈ 20.2 µM)
MIC (Streptococcus pneumoniae [41]): 1 µg/mL (≈ 2.53 µM)
MIC (Streptococcus pneumoniae [42]): 8 µg/mL (≈ 20.2 µM)
MIC (Streptococcus pneumoniae [43]): 4 µg/mL (≈ 10.1 µM)
MIC (Streptococcus pneumoniae [44]): 8 µg/mL (≈ 20.2 µM)
MIC (Streptococcus pneumoniae [45]): 8 µg/mL (≈ 20.2 µM)
MIC (Streptococcus pneumoniae [46]): 4 µg/mL (≈ 10.1 µM)

COc1c(N2C[C@@H]3CCCN[C@@H]3C2)c(F)cc2c(=O)c(C(=O)O)cn(C3CC3)c12 [MOXIFLOXACIN]
MIC (Streptococcus pneumoniae [2]): 4 µg/mL (≈ 9.96 µM)
MIC (Streptococcus pneumoniae [26]): 0.25 µg/mL (≈ 0.623 µM)
MIC (Streptococcus pneumoniae [28]): 2 µg/mL (≈ 4.98 µM)
MIC (Streptococcus pneumoniae [33]): 4 µg/mL (≈ 9.96 µM)

CC[C@H]1OC(=O)[C@H](C)C(=O)[C@H](C)[C@@H](O[C@@H]2O[C@H](C)C[C@H](N(C)C)[C@H]2O)[C@](C)(OC)C[C@@H](C)C(=O)[C@H](C)[C@H]2N(CCCCn3cnc(-c4cccnc4)c3)C(=O)O[C@]12C [TELITHROMYCIN]
MIC (Streptococcus pneumoniae [2]): 0.03 µg/mL (≈ 0.0369 µM)
MIC (Streptococcus pneumoniae [3]): 0.12 µg/mL (≈ 0.148 µM)
MIC (Streptococcus pneumoniae [7]): 0.008 µg/mL (≈ 0.00985 µM)
MIC (Streptococcus pneumoniae [9]): 0.06 µg/mL (≈ 0.0739 µM)
MIC (Streptococcus pneumoniae [10]): 0.12 µg/mL (≈ 0.148 µM)
MIC (Streptococcus pneumoniae [12]): 0.008 µg/mL (≈ 0.00985 µM)
MIC (Streptococcus pneumoniae [13]): 0.016 µg/mL (≈ 0.0197 µM)
MIC (Streptococcus pneumoniae [24]): 0.004 µg/mL (≈ 0.00493 µM)
MIC (Streptococcus pneumoniae [28]): 0.008 µg/mL (≈ 0.00985 µM)
MIC (Streptococcus pneumoniae [32]): 0.12 µg/mL (≈ 0.148 µM)
MIC (Streptococcus pneumoniae [37]): 0.03 µg/mL (≈ 0.0369 µM)
MIC (Streptococcus pneumoniae [41]): 0.008 µg/mL (≈ 0.00985 µM)

C[C@@H](O)[C@H]1C(=O)N2C(C(=O)O)=C(S[C@@H]3CN[C@H](C(=O)Nc4cccc(C(=O)O)c4)C3)[C@H](C)[C@H]12 [ERTAPENEM]
MIC (Streptococcus pneumoniae [2]): 0.03 µg/mL (≈ 0.0631 µM)
MIC (Streptococcus pneumoniae [3]): 0.25 µg/mL (≈ 0.526 µM)
MIC (Streptococcus pneumoniae [7]): 0.03 µg/mL (≈ 0.0631 µM)
MIC (Streptococcus pneumoniae [9]): 2 µg/mL (≈ 4.21 µM)
MIC (Streptococcus pneumoniae [10]): 1 µg/mL (≈ 2.1 µM)
MIC (Streptococcus pneumoniae [12]): 0.12 µg/mL (≈ 0.252 µM)
MIC (Streptococcus pneumoniae [13]): 0.5 µg/mL (≈ 1.05 µM)
MIC (Streptococcus pneumoniae [24]): 0.12 µg/mL (≈ 0.252 µM)
MIC (Streptococcus pneumoniae [28]): 1 µg/mL (≈ 2.1 µM)
MIC (Streptococcus pneumoniae [32]): 4 µg/mL (≈ 8.41 µM)
MIC (Streptococcus pneumoniae [37]): 2 µg/mL (≈ 4.21 µM)
MIC (Streptococcus pneumoniae [41]): 0.12 µg/mL (≈ 0.252 µM)
